Assay results gathered from unrelated publications.
Compare with care: the assays were run in different laboratories. ≈ marks a conversion by molar mass, not a printed value.

Structure (SMILES) | target or system | test | test system | setting | endpoint | result
NC[C@H]1O[C@H](O[C@H]2[C@H](O)[C@@H](O[C@H]3O[C@H](CO)[C@@H](O)[C@H](N)[C@H]3O)[C@H](N)C[C@@H]2N)[C@H](N)C[C@@H]1O | Bacillus cereus | microbial growth | ATCC11778 |  | MIC | 18.8 µg/mL
COc1ccc(C[C@H](NC(=O)[C@H](C)NC(=O)CN2CCOCC2)C(=O)N[C@@H](Cc2ccccc2)C(=O)[C@@]2(C)CO2)cc1 | RPMI-8226 | cell growth or viability, MTS |  | 72 h | IC50 | 213 nM
C[C@H]1O[C@@H](O[C@H]2[C@@H](O)C[C@H](O[C@H]3[C@@H](O)C[C@H](O[C@H]4CC[C@@]5(C)[C@H](CC[C@@H]6[C@@H]5C[C@@H](O)[C@]5(C)[C@@H](C7=CC(=O)OC7)CC[C@]65O)C4)O[C@@H]3C)O[C@@H]2C)C[C@H](O)[C@@H]1O | ReNcell VM | cell growth or viability |  | 24 h | IC50 | ~560 nM
O=C(N[C@H](CO)[C@H](O)c1ccc([N+](=O)[O-])cc1)C(Cl)Cl | Salmonella enterica | microbial growth | CHOLERAESUIS | 20 h, pH 7.2 | MIC | 4 µg/mL
CC(C)C[C@H](NC(=O)[C@H](Cc1c[nH]c2ccccc12)NC(=O)[C@H](C)NC(=O)OCc1ccccc1)C(=O)C(=O)Nc1ccccc1 | RPMI-8226 | cell growth or viability, MTS |  | 72 h | IC50 | 760 nM
CCN1CCN(c2cc3c(cc2F)c(=O)c(C(=O)O)cn3C2CC2)CC1 | Salmonella enterica | microbial growth | CHOLERAESUIS | 20 h, pH 7 | MIC | 0.0625 µg/mL
CC1=NN(CNc2ccc(O)cc2)C(=O)C1=NNn1c(-c2ccccc2)nc2ccccc2c1=O | Salmonella enterica | microbial growth, broth dilution | PARATYPHI | 24 h | MIC | 107 µM
CO/N=C(\C(=O)N[C@@H]1C(=O)N2C(C(=O)O)=C(CSC(=O)c3ccco3)CS[C@H]12)c1csc(N)n1 | Salmonella enterica | microbial growth | CHOLERAESUIS | 20 h, pH 5.5 | MIC | 1 µg/mL
CC1=NN(CNc2ccccn2)C(=O)C1=NNn1c(-c2ccccc2)nc2ccccc2c1=O | Salmonella enterica | microbial growth, broth dilution | PARATYPHI | 24 h | MIC | 55.2 µM
Cc1cc(Cc2ccc(Cl)cc2)n(O)c(=O)c1 | Cryptococcus gattii | microbial growth |  |  | MIC80 | 3 µM (≈ 0.749 µg/mL)
CCCCCCCCCCCC(=O)OC[C@H]1O[C@@H](n2cc(C)c(=O)[nH]c2=O)C[C@@H]1O | Bacillus cereus | microbial killing, broth dilution |  |  | MBC | 8 µg/mL (≈ 18.8 µM)
COc1ccccc1Cc1cc(C)cc(=O)n1O | Cryptococcus gattii | microbial growth |  |  | MIC80 | 1.5 µM (≈ 0.368 µg/mL)
O=c1[nH]cc(F)c(=O)[nH]1 | Shigella dysenteriae | microbial killing, broth dilution |  | 48 h | MBC | 8 µg/mL (≈ 61.5 µM)
COc1ccc(Cc2cc(C)cc(=O)n2O)cc1 | Cryptococcus gattii | microbial growth |  |  | MIC80 | 2.3 µM (≈ 0.564 µg/mL)
CCC1(c2ccc(N)cc2)CCC(=O)NC1=O (centres unmarked) | OVCAR-3 | cell growth or viability, CCK-8 |  | 48 h | IC50 | > 50000 nM
COc1cc(Cc2cnc(N)nc2N)cc(OC)c1OC | Shigella dysenteriae | microbial killing, broth dilution |  | 48 h | MBC | 32 µg/mL (≈ 110 µM)
CC1=CC[C@H]2O[C@]1(C)O[C@H]([C@H](C)/C=C(C)/C=C/C(O)=C1/C(=O)CNC1=O)[C@H]2C | Bacillus cereus | microbial growth |  |  | MIC | 3.13 µM
CCCCCCCCCCCC(=O)OC[C@H]1O[C@@H](n2cc(C)c(=O)[nH]c2=O)C[C@@H]1OC(=O)c1ccc(C(C)(C)C)cc1 | Bacillus cereus | microbial growth, broth dilution |  |  | MIC | 2 µg/mL
CO/N=C(\C(=O)N[C@@H]1C(=O)N2C(C(=O)O)=C(CSc3nc(=O)c(=O)[nH]n3C)CS[C@H]12)c1csc(N)n1 | Salmonella enterica | microbial growth | CHOLERAESUIS | 20 h, pH 7 | MIC | 0.0625 µg/mL
CC(=O)c1cccc(NC(=O)C(=O)[C@H](CC(C)C)NC(=O)[C@H](CC(C)C)NC(=O)[C@H](CC(C)C)NC(=O)OCc2ccccc2)c1 | RPMI-8226 | cell growth or viability, MTS |  | 72 h | IC50 | 48.7 nM
CC1=CC(=O)[C@H]2O[C@]1(C)O[C@H]([C@H](C)/C=C(C)/C=C/C(O)=C1/C(=O)CNC1=O)[C@H]2C | Bacillus cereus | microbial growth |  |  | MIC | 25 µM
O=c1c(O)c(-c2ccc(O)c(O)c2)oc2cc(O)cc(O)c12 | Salmonella enterica | microbial growth | TYPHI |  | IC50 | 80100 nM
Cc1cc(C2CCCCC2)n(O)c(=O)c1 | Cryptococcus gattii | microbial growth |  |  | MIC80 | 2.3 µM (≈ 0.477 µg/mL)
